Calls of active or inactive are those of the source. The rule behind the calls is not given here.
Key:
[1] = target: T1, P2Y purinoceptor 4 (Homo sapiens, UniProt P51582); test: Antagonist activity at human P2Y4 receptor expressed in human 1321N1 cells assessed as inhibition of UTP-induced intracellular calcium mobilization at 100 uM by FLUOstar plate reader; assay type: functional, cell-based
How it was run: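 Human 1321N1 astrocytoma cells express human P2Y2 or P2Y4, or rat P2Y6. Cells are loaded with Fura-2 AM and preincubated with compound at 100 μM. Inhibition of agonist-induced intracellular calcium release is read as Fura-2 fluorescence. The agonist is UTP for P2Y2 and P2Y4, and UDP for P2Y6.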

[2] = target: P2Y purinoceptor 2 (Homo sapiens, UniProt P41231); test: Antagonist activity at human P2Y2 receptor expressed in human 1321N1 cells assessed as inhibition of UTP-induced intracellular calcium mobilization by FLUOstar plate reader; assay type: functional, cell-based
How it was run: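 Fura-2 AM-loaded astrocytoma cells expressing human P2Y2 receptor. Compound is tested at 0.1, 0.3, 1, 3, 10, 30 and 100 μM. The read-out is inhibition of UTP-induced intracellular calcium mobilization.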

[3] = Inhibition of rat NTPDase 3
[4] = target: P2Y purinoceptor 6 (Rattus norvegicus) (UniProt Q63371); test: Antagonist activity at rat P2Y6 receptor expressed in human 1321N1 cells assessed as inhibition of UDP-induced intracellular calcium mobilization by NOVOstar plate reader
[5] = target: T2, Ectonucleoside triphosphate diphosphohydrolase 8 (Homo sapiens, UniProt Q5MY95); test: Inhibition of human NTPDase 8 expressed in COS7 cells; assay type: cell-based, COS-7
T2 sequence (Q5MY95 whole entry): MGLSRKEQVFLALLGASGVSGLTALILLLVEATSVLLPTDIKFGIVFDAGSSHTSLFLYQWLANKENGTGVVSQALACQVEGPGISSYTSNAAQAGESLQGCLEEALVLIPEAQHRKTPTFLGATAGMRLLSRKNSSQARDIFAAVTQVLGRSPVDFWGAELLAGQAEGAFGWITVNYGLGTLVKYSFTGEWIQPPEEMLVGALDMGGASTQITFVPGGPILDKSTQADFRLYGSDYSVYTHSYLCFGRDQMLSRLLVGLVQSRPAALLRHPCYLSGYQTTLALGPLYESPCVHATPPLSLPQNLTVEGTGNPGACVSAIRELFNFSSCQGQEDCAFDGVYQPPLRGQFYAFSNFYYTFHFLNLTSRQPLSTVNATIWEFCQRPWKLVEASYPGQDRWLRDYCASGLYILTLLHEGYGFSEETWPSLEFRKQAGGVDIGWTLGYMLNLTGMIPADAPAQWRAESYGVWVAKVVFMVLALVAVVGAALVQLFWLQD
How it was run: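 NTPDase2 membranes come from stably transfected HEK 293 cells; NTPDase3 and NTPDase8 are transiently expressed in COS-7 cells as crude protein extracts. Buffer is 140 mM NaCl, 5 mM KCl, 1 mM MgCl2, 2 mM CaCl2, 10 mM HEPES pH 7.4, with 400 μM ATP, 37 °C, 10 min, stopped at 99 °C. Products are read by capillary electrophoresis (UV 210 nm, UMP internal standard).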

[6] = target: P2Y purinoceptor 6 (Rattus norvegicus, UniProt Q63371); test: Antagonist activity at rat P2Y6 receptor expressed in human 1321N1 cells assessed as inhibition of UDP-induced intracellular calcium mobilization by NOVOstar plate reader
[7] = target: T1, P2Y purinoceptor 4; test: Antagonist activity at human P2Y4 receptor expressed in human 1321N1 cells assessed as inhibition of UTP-induced intracellular calcium mobilization by FLUOstar plate reader; assay type: functional, cell-based

T1 sequence (P51582 whole entry): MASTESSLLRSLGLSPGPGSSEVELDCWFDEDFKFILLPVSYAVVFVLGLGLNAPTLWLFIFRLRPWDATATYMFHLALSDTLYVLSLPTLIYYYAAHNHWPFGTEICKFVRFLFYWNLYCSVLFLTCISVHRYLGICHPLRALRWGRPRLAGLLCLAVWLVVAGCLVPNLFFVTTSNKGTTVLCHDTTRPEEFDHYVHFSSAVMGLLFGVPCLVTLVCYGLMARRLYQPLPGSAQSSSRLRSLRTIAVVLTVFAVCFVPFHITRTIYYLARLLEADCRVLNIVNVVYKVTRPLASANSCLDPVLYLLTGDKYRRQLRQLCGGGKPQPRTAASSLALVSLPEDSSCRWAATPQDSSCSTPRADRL
Chain of P2Y purinoceptor 2 (P41231 whole entry): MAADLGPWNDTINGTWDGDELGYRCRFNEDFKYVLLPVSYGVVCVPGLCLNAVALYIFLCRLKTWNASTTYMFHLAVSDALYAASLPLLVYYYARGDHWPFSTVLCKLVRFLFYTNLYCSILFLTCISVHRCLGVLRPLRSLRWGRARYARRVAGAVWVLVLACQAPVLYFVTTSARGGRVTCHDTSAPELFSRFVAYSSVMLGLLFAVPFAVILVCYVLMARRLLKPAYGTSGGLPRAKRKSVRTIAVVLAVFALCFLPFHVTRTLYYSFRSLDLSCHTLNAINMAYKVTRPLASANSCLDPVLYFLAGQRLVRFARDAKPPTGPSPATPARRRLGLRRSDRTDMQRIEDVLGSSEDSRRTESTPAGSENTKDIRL
Chain of P2Y purinoceptor 6 (Q63371 whole entry): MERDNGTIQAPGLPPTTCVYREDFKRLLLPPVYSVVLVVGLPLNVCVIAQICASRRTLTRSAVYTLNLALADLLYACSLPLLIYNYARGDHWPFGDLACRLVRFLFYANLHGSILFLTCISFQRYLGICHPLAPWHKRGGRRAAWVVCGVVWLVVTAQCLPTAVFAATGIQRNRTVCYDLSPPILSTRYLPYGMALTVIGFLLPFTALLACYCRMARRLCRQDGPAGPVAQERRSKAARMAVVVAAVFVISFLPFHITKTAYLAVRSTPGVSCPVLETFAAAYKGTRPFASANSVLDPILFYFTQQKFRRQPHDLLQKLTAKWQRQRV

SMILES | Activity [1] | IC50 [2] [µM] | Ki [3] [µM] | IC50 [4] [µM] | Ki [5] [µM] | IC50 [6] [µM] | IC50 [7] [µM]
Cc1ccc(C(=O)Nc2ccc(S(=O)(=O)O)c3cc(S(=O)(=O)O)cc(S(=O)(=O)O)c23)cc1NC(=O)c1cccc(NC(=O)Nc2cccc(C(=O)Nc3cc(C(=O)Nc4ccc(S(=O)(=O)O)c5cc(S(=O)(=O)O)cc(S(=O)(=O)O)c45)ccc3C)c2)c1 [SURAMIN] | inactive | 50 | 12.7 | 27 | > 100 | – | –
Nc1c(S(=O)(=O)O)cc(Nc2ccc(Nc3nc(Cl)nc(Nc4cccc(S(=O)(=O)O)c4)n3)c(S(=O)(=O)O)c2)c2c1C(=O)c1ccccc1C2=O [RB 2] | – | 12 | – | – | > 100 | 4.34 | 5.75

From ChEMBL document CHEMBL1155882, “Selective nucleoside triphosphate diphosphohydrolase-2 (NTPDase2) inhibitors: nucleotide mimetics derived from uridine-5'-carboxamide” (J Med Chem, 2008)
